Measured values as given in PubChem BioAssay.
The source made the active and inactive calls.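 How the source made its calls, unless noted: active means fluorescence slope higher than the sample average by over 3 SD (cut at about -0.22 in these data, passing the limit was not always enough); inactive means the rest.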

Tests used:
[1] = inhibitors of TNFa-induced NFkB p65 translocation, primary screen, imaging, HUVEC, MLSMR starter and 10KST1 sets (AID 438;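 active means inhibition above 20% together with a positive visual image hit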;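 further: compound added about 3h40 before a 20 min TNFalpha stimulation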;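 on inhibition: signal is the nuclear over cytoplasmic p65 intensity ratio per well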); conditions: HUVEC TNFa-induced p65 nuclear translocation; cell count: measured here: nuclei count (cytotoxicity indicator), at 2.08 µM; inhibition: at 2 µM, stronger effect = higher value, 0% TNFa-plus-vehicle, 100% no-TNFa wells
[2] = reduction of polyQ htt aggregates in cells – imaging, exon1htt(103Q)mCFP cells, high-content imaging, primary screen (AID 483;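 active means visual image review flags a hit and inhibition of aggregation exceeds 20%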;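 further: compound exposure lasted 3 days before fixation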;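 on nuclei count: percent of the per-plate median nuclei count of sample wells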); conditions: exon1htt(103Q)mCFP cell line, aggregate imaging, at 2 µM; inhibition of aggregation: stronger effect = higher value; nuclei count: measured here: cell count, toxicity
[3] = endothelial E-selectin expression blockers – imaging, HUVEC, immunofluorescence, MLSMR starter and 10KST1 sets, primary screen (AID 487;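 active means visually confirmed hit in the image check and inhibition above 20%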;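 on inhibition: signal is fraction of cell area covered by stained E-selectin grains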;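 on nuclei count: 100% = median nuclei count of all wells on the same plate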); conditions: HUVEC TNFalpha-induced E-selectin immunofluorescence imaging, at 2 µM; inhibition: stronger effect = higher value; nuclei count: measured here: cell number, toxicity
[4] = target: Voltage-gated potassium channel subunit beta-2 (Rattus norvegicus) (UniProt P62483); assay: inhibitors of rat Kvbeta2 reductase activity – biochemical, NADPH fluorescence, primary screen (AID 622); conditions: recombinant KvBeta, 4-cyanobenzaldehyde reduction, at 10 µM, stronger effect = higher value;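 further: slope of raw intensity against log time taken from 70 to 1610 s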
[5] = target: Voltage-gated potassium channel subunit beta-2 (Rattus norvegicus) (UniProt P62483); assay: enhancers of rat Kvbeta2 NADPH turnover – biochemical, NADPH fluorescence, primary screen (AID 623;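 active means NADPH fluorescence slope more negative than the mean of all samples by about 3 SD, 99.7% confidence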;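 further: fluorescence intensity change per second fitted from 20 to 320 s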); conditions: Recombinant KvBeta, NADPH fluorescence decrease slope, 10 min; at 10 µM; stronger effect = lower value
[6] = target: Alpha-2C adrenergic receptor (Homo sapiens) (UniProt P18825); assay: compounds altering alpha2C-coupled GIRK flux – cell-based, HEK293 alpha2C/GIRK1/2, thallium flux, primary screen (AID 624;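 active means fluorescence slope after compound addition differing from the mean of all screened samples at 99.7% confidence, in either direction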;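 further: slope of fluorescence ratio to pre-addition baseline per second over 15 to 24 s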); conditions: thallium flux BTC fluorescence, at 10 µM, actives lie on both sides
[7] = inhibitors of larval lipid processing in zebrafish, primary screen, whole organism, PED6 fluorescence, gall bladder and intestine (AID 686;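 active means a full or partial loss of lipid-probe fluorescence in the fish gall bladder, intestine or both, judged by eye; inactive means no fluorescence loss, or compound toxic to the fish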;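 further: larvae 5 to 7 days old with five fish per well; signal comes from phospholipase A2 cleavage of quenched PED6 carried via bile; overnight exposure to compound and PED6 before scoring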); conditions: Zebrafish larvae PED6 lipid processing, fluorescence scoring; screened at 20 µM (by protocol)
Method in brief: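 system = live zebrafish larvae aged 5-7 days, whole organism | probe or stimulus = ingested quenched lipid PED6 at 100 nM | doses = 20 µM single dose | timing = overnight exposure | detection = fluorescence microscopy with visual scoring of gall bladder and intestine | read-out = visual per-well fluorescence inhibition score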

[8] = blockers of RIG-like receptor reporter activation – cell-based, Sendai virus stimulus, luciferase, 10K MLSCN set, TLR/RLR signaling modifier project, primary screen (AID 602276;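 active means inhibition at or above 50% at 10 µM; inactive means inhibition below 50%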;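 further: firefly luciferase from ISG56 promoter only with Renilla not read in this screen; 0% = Sendai virus plus DMSO and 100% = medium plus DMSO without virus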); conditions: HEK293 RL24 IRF3 luciferase reporter, at 10 µM, stronger effect = higher value
[9] = TLR3 IRF3 reporter activation blockers – cell-based, poly I:C stimulus, luciferase, 10K MLSCN set, primary screen (AID 602277;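 active means inhibition of the reporter signal at or above 50%; inactive means inhibition below 50%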); conditions: HEK293-TLR3 RL24 IRF3 luciferase reporter, at 10 µM, stronger effect = higher value

Chain of Voltage-gated potassium channel subunit beta-2 (Rattus norvegicus) (P62483 whole entry, looked up): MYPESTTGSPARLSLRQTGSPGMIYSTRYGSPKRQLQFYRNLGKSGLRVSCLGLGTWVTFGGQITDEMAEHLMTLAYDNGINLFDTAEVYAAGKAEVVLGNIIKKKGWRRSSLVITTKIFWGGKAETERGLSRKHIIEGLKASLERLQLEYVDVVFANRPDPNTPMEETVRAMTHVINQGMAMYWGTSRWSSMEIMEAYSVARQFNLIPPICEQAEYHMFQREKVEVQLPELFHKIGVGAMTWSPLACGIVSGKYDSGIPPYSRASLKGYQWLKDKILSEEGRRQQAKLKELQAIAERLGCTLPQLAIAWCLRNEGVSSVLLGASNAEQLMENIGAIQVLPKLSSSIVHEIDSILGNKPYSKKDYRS
Chain of Alpha-2C adrenergic receptor (Homo sapiens) (P18825 whole entry, looked up): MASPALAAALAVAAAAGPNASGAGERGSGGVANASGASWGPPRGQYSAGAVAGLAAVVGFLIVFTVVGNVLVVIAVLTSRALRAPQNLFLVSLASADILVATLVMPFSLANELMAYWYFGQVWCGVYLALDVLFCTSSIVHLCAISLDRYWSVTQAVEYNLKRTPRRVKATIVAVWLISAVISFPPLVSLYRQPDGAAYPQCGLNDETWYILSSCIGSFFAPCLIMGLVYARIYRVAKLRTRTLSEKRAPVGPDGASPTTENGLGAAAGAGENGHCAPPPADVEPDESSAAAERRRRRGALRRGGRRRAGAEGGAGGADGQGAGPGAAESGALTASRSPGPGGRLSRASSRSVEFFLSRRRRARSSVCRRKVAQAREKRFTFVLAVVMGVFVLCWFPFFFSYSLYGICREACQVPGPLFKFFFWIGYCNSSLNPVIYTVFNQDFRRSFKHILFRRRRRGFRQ

With `Cc1cc(NC(=O)C(C)(C)C)no1` the cell count [1] was 507, the inhibition [1] was -8.7% (inactive) and the inhibition of aggregation [2] was -18% (inactive). The nuclei count [2] was 118%, the inhibition [3] was -50.6% (inactive) and the nuclei count [3] was 124%. The fluorescence slope [4] was -0.29 (inactive), the NADPH fluorescence slope [5] was -1.1e-05 (inactive) and the slope [6] was 0.005 (inactive). For the same compound, the outcome [7] was “inactive”, the inhibition [8] was 16.1% (inactive) and the inhibition [9] was 20.8% (inactive).

In the case of `CCn1c(SCC(=O)Nc2ccc3c(c2)OCO3)nnc1-c1cnccn1`, the cell count [1] is reported as 542, the inhibition [1] is reported as -3.4% (inactive) and the inhibition of aggregation [2] is reported as 1.7% (inactive). For the same compound, the nuclei count [2] was 89.2%, the inhibition [3] was -72.2% (inactive) and the nuclei count [3] was 118%. The fluorescence slope [4] was -0.437 (inactive), the NADPH fluorescence slope [5] was -5.6e-05 (inactive) and the slope [6] was 0.00469 (inactive). For the same compound, the outcome [7] was “inactive”, the inhibition [8] was 15.5% (inactive) and the inhibition [9] was 16.7% (inactive).

With `Cc1cc(C)cc(NC(=O)CN(C)S(=O)(=O)c2cnc[nH]2)c1` the cell count [1] was 484, the inhibition [1] was 8.7% (inactive) and the inhibition of aggregation [2] was -24% (inactive). For the same compound, the nuclei count [2] was 110%, the inhibition [3] was 0.4% (inactive) and the nuclei count [3] was 100%. The fluorescence slope [4] was -0.406 (inactive), the NADPH fluorescence slope [5] was -3.6e-05 (inactive) and the slope [6] was 0.00489 (inactive). The outcome [7] was “inactive”, the inhibition [8] was 1.14% (inactive) and the inhibition [9] was 2.32% (inactive).

For `Cc1cccc(C(=O)O)c1NC(=O)c1ccc(F)cc1`, the cell count [1] was 343, the inhibition [1] was 0.2% (inactive) and the inhibition of aggregation [2] was -4.7% (inactive). For the same compound, the nuclei count [2] was 99.9%, the inhibition [3] was 21.9% (inactive) and the nuclei count [3] was 97.3%. For the same compound, the fluorescence slope [4] was -0.333 (inactive), the NADPH fluorescence slope [5] was -1.3e-05 (inactive) and the slope [6] was 0.00577 (inactive). The outcome [7] was “inactive”, the inhibition [8] was -3.9% (inactive) and the inhibition [9] was 2.7% (inactive).

For `Cc1ccc(C)c(-n2nnnc2SCC(=O)NCCC2=CCCCC2)c1`, the cell count [1] was 409, the inhibition [1] was -6.6% (inactive) and the inhibition of aggregation [2] was 28.8% (inactive). The nuclei count [2] was 99.5%, the inhibition [3] was -16.3% (inactive) and the nuclei count [3] was 106%. For the same compound, the fluorescence slope [4] was -0.468 (inactive), the NADPH fluorescence slope [5] was -5.4e-05 (inactive) and the slope [6] was 0.00361 (inactive). The outcome [7] was “inactive”, the inhibition [8] was 17.6% (inactive) and the inhibition [9] was 14.8% (inactive).

In the case of `Cc1ccc(S(=O)(=O)N2CCN(C(=O)N3CCOCC3)C2C)cc1` (centres undefined), the cell count [1] is reported as 469, the inhibition [1] is reported as 7.3% (inactive) and the inhibition of aggregation [2] is reported as 12.7% (inactive). The nuclei count [2] was 102%, the inhibition [3] was -48.1% (inactive) and the nuclei count [3] was 108%. The fluorescence slope [4] was -0.439 (inactive), the NADPH fluorescence slope [5] was -5.1e-05 (inactive) and the slope [6] was 0.00556 (inactive). For the same compound, the outcome [7] was “inactive”, the inhibition [8] was 11.8% (inactive) and the inhibition [9] was 45.8% (inactive).

With `COc1ccc(NC(=O)CSc2nc(C)cc(C(F)(F)F)n2)cc1` the cell count [1] was 648, the inhibition [1] was -3.3% (inactive) and the inhibition of aggregation [2] was 8.8% (inactive). The nuclei count [2] was 95.3%, the inhibition [3] was -1% (inactive) and the nuclei count [3] was 92.8%. For the same compound, the fluorescence slope [4] was -0.418 (inactive), the NADPH fluorescence slope [5] was -2.1e-05 (inactive) and the slope [6] was 0.00507 (inactive). For the same compound, the outcome [7] was “inactive”, the inhibition [8] was 14.9% (inactive) and the inhibition [9] was 18.5% (inactive).

In the case of `O=C(CN1C(=O)c2ccccc2C1=O)Nc1ccc(S(=O)(=O)NCC2CCCO2)cc1` (centres undefined), the cell count [1] is reported as 389, the inhibition [1] is reported as -6% (inactive) and the inhibition of aggregation [2] is reported as -2.4% (inactive). The nuclei count [2] was 93.4%, the inhibition [3] was -52.4% (inactive) and the nuclei count [3] was 107%. For the same compound, the fluorescence slope [4] was -0.412 (inactive), the NADPH fluorescence slope [5] was -2.5e-05 (inactive) and the slope [6] was 0.00503 (inactive). For the same compound, the outcome [7] was “inactive”, the inhibition [8] was -1.96% (inactive) and the inhibition [9] was 98.2% (active).

In the case of `CCOC(=O)N1CCC(NC(=O)Cn2cc3c(n2)CCC(C)C3)CC1` (centres undefined), the cell count [1] is reported as 420, the inhibition [1] is reported as -11.9% (inactive) and the inhibition of aggregation [2] is reported as 0.7% (inactive). The nuclei count [2] was 108%, the inhibition [3] was -5.4% (inactive) and the nuclei count [3] was 101%. The fluorescence slope [4] was -0.479 (inactive), the NADPH fluorescence slope [5] was 1.7e-05 (inactive) and the slope [6] was 0.0047 (inactive). For the same compound, the outcome [7] was “inactive”, the inhibition [8] was -10.4% (inactive) and the inhibition [9] was -9.33% (inactive).

With `COc1ccc(-c2noc(CCCOc3ccccc3)n2)cc1OC` the cell count [1] was 429, the inhibition [1] was 1.5% (inactive) and the inhibition of aggregation [2] was 21% (inactive). The nuclei count [2] was 93%, the inhibition [3] was -33% (inactive) and the nuclei count [3] was 134%. The fluorescence slope [4] was -0.473 (inactive), the NADPH fluorescence slope [5] was -1.6e-05 (inactive) and the slope [6] was 0.00512 (inactive). The outcome [7] was “inactive”, the inhibition [8] was -2.22% (inactive) and the inhibition [9] was -9.66% (inactive).

With `Cc1cc(C)nc(SCc2ccc3nonc3c2)n1` the cell count [1] was 634, the inhibition [1] was -4.3% (inactive) and the inhibition of aggregation [2] was -20.5% (inactive). For the same compound, the nuclei count [2] was 114%, the inhibition [3] was 12.3% (inactive) and the nuclei count [3] was 97.4%. For the same compound, the fluorescence slope [4] was -0.282 (inactive), the NADPH fluorescence slope [5] was -1.3e-05 (inactive) and the slope [6] was 0.00664 (inactive). The outcome [7] was “inactive; toxic”, the inhibition [8] was 8.18% (inactive) and the inhibition [9] was 10.6% (inactive).

With `CCSCc1nnc(SCC(=O)Nc2cccc(SC)c2)n1C` the cell count [1] was 492, the inhibition [1] was -5.8% (inactive) and the inhibition of aggregation [2] was 0.2% (inactive). For the same compound, the nuclei count [2] was 101%, the inhibition [3] was -43.2% (inactive) and the nuclei count [3] was 147%. The fluorescence slope [4] was -0.452 (inactive), the NADPH fluorescence slope [5] was -4.6e-05 (inactive) and the slope [6] was 0.00484 (inactive). The outcome [7] was “inactive”, the inhibition [8] was 9.84% (inactive) and the inhibition [9] was 18.9% (inactive).
